Assay results from ChEMBL document CHEMBL4689842, “EUbOPEN Chemogenomics Library wave 1” (2021).

System: HEK-293T
Experiment: Multiplex assay against HEK293T;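 for Population Tubulin-Different-Phenotype (%): share of the cells with healthy nuclei that show this phenotype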
Type: toxicity, cell-based
Conditions: human
In short: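 On a CQ1 microscope at 37°C and 5% CO2, live cells were imaged after compound addition. They had been stained at seeding with Hoechst33342, BioTracker Green Microtubule Cytoskeleton Dye, MitoTracker Red and Annexin V Alexa Fluor 680. CellPathfinder machine-learning gating assigned cells to Hoechst high-intensity objects or normal cells, normal cells to healthy, pyknosed or fragmented nuclei, and pyknosed cells to mitotic or apoptotic. Tubulin, mitochondrial-mass and membrane-permeability phenotypes are per cents of healthy-nucleus cells.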

[1] = 12 h, 1 µM, compound concentration 1 uM, replicate 1
[2] = 12 h, 1 µM, compound concentration 1 uM, replicate 2
[3] = 12 h, 10 µM, compound concentration 10 uM, replicate 1
[4] = 12 h, 10 µM, compound concentration 10 uM, replicate 2
[5] = 24 h, 1 µM, compound concentration 1 uM, replicate 1
[6] = 24 h, 1 µM, compound concentration 1 uM, replicate 2
[7] = 24 h, 10 µM, compound concentration 10 uM, replicate 1
[8] = 24 h, 10 µM, compound concentration 10 uM, replicate 2

## O=C(Nc1cccnn1)N1CCC(=Cc2cccc(Oc3ccc(C(F)(F)F)cn3)c2)CC1
[1]
  Population Apoptotic (%): 22%
  Population Fragmented Nuclei (%): 20%
  Population Healthy Nuclei (%): 46%
  Population Hoechst High Intensity Objects (%): 16%
  Population Membrane Permeable-Phenotype (%): 10%
  Population Mitochondria Different-Phenotype (%): 17%
  Population Mitotic Cells (%): 77%
  Population Normal (%): 83%
  Population Pyknosed Nuclei (%): 33%
  Population Tubulin-Different-Phenotype (%): 29%
  Total Cell Count: 578
[2]
  Population Apoptotic (%): 17%
  Population Fragmented Nuclei (%): 5%
  Population Healthy Nuclei (%): 83%
  Population Hoechst High Intensity Objects (%): 9%
  Population Membrane Permeable-Phenotype (%): 7%
  Population Mitochondria Different-Phenotype (%): 30%
  Population Mitotic Cells (%): 82%
  Population Normal (%): 90%
  Population Pyknosed Nuclei (%): 11%
  Population Tubulin-Different-Phenotype (%): 62%
  Total Cell Count: 1415
[3]
  Population Apoptotic (%): 30%
  Population Fragmented Nuclei (%): 13%
  Population Healthy Nuclei (%): 67%
  Population Hoechst High Intensity Objects (%): 9%
  Population Membrane Permeable-Phenotype (%): 3%
  Population Mitochondria Different-Phenotype (%): 4%
  Population Mitotic Cells (%): 69%
  Population Normal (%): 90%
  Population Pyknosed Nuclei (%): 18%
  Population Tubulin-Different-Phenotype (%): 5%
  Total Cell Count: 619
[4]
  Population Apoptotic (%): 8%
  Population Fragmented Nuclei (%): 7%
  Population Healthy Nuclei (%): 88%
  Population Hoechst High Intensity Objects (%): 1%
  Population Membrane Permeable-Phenotype (%): 1%
  Population Mitochondria Different-Phenotype (%): 12%
  Population Mitotic Cells (%): 91%
  Population Normal (%): 98%
  Population Pyknosed Nuclei (%): 4%
  Population Tubulin-Different-Phenotype (%): 6%
  Total Cell Count: 1821
[5]
  Population Apoptotic (%): 31%
  Population Fragmented Nuclei (%): 16%
  Population Healthy Nuclei (%): 56%
  Population Hoechst High Intensity Objects (%): 15%
  Population Membrane Permeable-Phenotype (%): 12%
  Population Mitochondria Different-Phenotype (%): 19%
  Population Mitotic Cells (%): 68%
  Population Normal (%): 84%
  Population Pyknosed Nuclei (%): 27%
  Population Tubulin-Different-Phenotype (%): 54%
  Total Cell Count: 519
[6]
  Population Apoptotic (%): 8%
  Population Fragmented Nuclei (%): 6%
  Population Healthy Nuclei (%): 83%
  Population Hoechst High Intensity Objects (%): 10%
  Population Membrane Permeable-Phenotype (%): 10%
  Population Mitochondria Different-Phenotype (%): 30%
  Population Mitotic Cells (%): 91%
  Population Normal (%): 89%
  Population Pyknosed Nuclei (%): 10%
  Population Tubulin-Different-Phenotype (%): 82%
  Total Cell Count: 1537
[7]
  Population Apoptotic (%): 17%
  Population Fragmented Nuclei (%): 9%
  Population Healthy Nuclei (%): 83%
  Population Hoechst High Intensity Objects (%): 4%
  Population Membrane Permeable-Phenotype (%): 8%
  Population Mitochondria Different-Phenotype (%): 2%
  Population Mitotic Cells (%): 82%
  Population Normal (%): 95%
  Population Pyknosed Nuclei (%): 7%
  Population Tubulin-Different-Phenotype (%): 5%
  Total Cell Count: 783
[8]
  Population Apoptotic (%): 2%
  Population Fragmented Nuclei (%): 22%
  Population Healthy Nuclei (%): 74%
  Population Hoechst High Intensity Objects (%): 3%
  Population Membrane Permeable-Phenotype (%): 3%
  Population Mitotic Cells (%): 97%
  Population Normal (%): 96%
  Population Pyknosed Nuclei (%): 2%
  Population Tubulin-Different-Phenotype (%): 8%
  Total Cell Count: 3029

## COc1cc2ncnc(Nc3ccc(F)c(Cl)c3)c2cc1NC(=O)/C=C/CN1CCCCC1 [DACOMITINIB ANHYDROUS]
[1]
  Population Apoptotic (%): 34%
  Population Fragmented Nuclei (%): 28%
  Population Healthy Nuclei (%): 32%
  Population Hoechst High Intensity Objects (%): 24%
  Population Membrane Permeable-Phenotype (%): 18%
  Population Mitochondria Different-Phenotype (%): 41%
  Population Mitotic Cells (%): 65%
  Population Normal (%): 75%
  Population Pyknosed Nuclei (%): 38%
  Population Tubulin-Different-Phenotype (%): 72%
  Total Cell Count: 554
[2]
  Population Apoptotic (%): 13%
  Population Fragmented Nuclei (%): 5%
  Population Healthy Nuclei (%): 83%
  Population Hoechst High Intensity Objects (%): 4%
  Population Membrane Permeable-Phenotype (%): 7%
  Population Mitochondria Different-Phenotype (%): 36%
  Population Mitotic Cells (%): 86%
  Population Normal (%): 95%
  Population Pyknosed Nuclei (%): 10%
  Population Tubulin-Different-Phenotype (%): 66%
  Total Cell Count: 1314
[3]
  Population Apoptotic (%): 14%
  Population Fragmented Nuclei (%): 14%
  Population Healthy Nuclei (%): 69%
  Population Hoechst High Intensity Objects (%): 12%
  Population Membrane Permeable-Phenotype (%): 4%
  Population Mitochondria Different-Phenotype (%): 6%
  Population Mitotic Cells (%): 85%
  Population Normal (%): 87%
  Population Pyknosed Nuclei (%): 15%
  Population Tubulin-Different-Phenotype (%): 5%
  Total Cell Count: 670
[4]
  Population Apoptotic (%): 12%
  Population Fragmented Nuclei (%): 5%
  Population Healthy Nuclei (%): 89%
  Population Hoechst High Intensity Objects (%): 2%
  Population Membrane Permeable-Phenotype (%): 2%
  Population Mitochondria Different-Phenotype (%): 11%
  Population Mitotic Cells (%): 87%
  Population Normal (%): 97%
  Population Pyknosed Nuclei (%): 5%
  Population Tubulin-Different-Phenotype (%): 6%
  Total Cell Count: 1444
[5]
  Population Apoptotic (%): 39%
  Population Fragmented Nuclei (%): 27%
  Population Healthy Nuclei (%): 34%
  Population Hoechst High Intensity Objects (%): 22%
  Population Membrane Permeable-Phenotype (%): 9%
  Population Mitochondria Different-Phenotype (%): 63%
  Population Mitotic Cells (%): 60%
  Population Normal (%): 77%
  Population Pyknosed Nuclei (%): 37%
  Population Tubulin-Different-Phenotype (%): 73%
  Total Cell Count: 532
[6]
  Population Apoptotic (%): 6%
  Population Fragmented Nuclei (%): 16%
  Population Healthy Nuclei (%): 79%
  Population Hoechst High Intensity Objects (%): 3%
  Population Membrane Permeable-Phenotype (%): 6%
  Population Mitochondria Different-Phenotype (%): 13%
  Population Mitotic Cells (%): 93%
  Population Normal (%): 96%
  Population Pyknosed Nuclei (%): 4%
  Population Tubulin-Different-Phenotype (%): 54%
  Total Cell Count: 1906
[7]
  Population Apoptotic (%): 18%
  Population Fragmented Nuclei (%): 11%
  Population Healthy Nuclei (%): 79%
  Population Hoechst High Intensity Objects (%): 6%
  Population Membrane Permeable-Phenotype (%): 10%
  Population Mitochondria Different-Phenotype (%): 3%
  Population Mitotic Cells (%): 81%
  Population Normal (%): 94%
  Population Pyknosed Nuclei (%): 9%
  Population Tubulin-Different-Phenotype (%): 10%
  Total Cell Count: 800
[8]
  Population Apoptotic (%): 4%
  Population Fragmented Nuclei (%): 18%
  Population Healthy Nuclei (%): 78%
  Population Hoechst High Intensity Objects (%): 2%
  Population Membrane Permeable-Phenotype (%): 4%
  Population Mitochondria Different-Phenotype (%): 1%
  Population Mitotic Cells (%): 95%
  Population Normal (%): 97%
  Population Pyknosed Nuclei (%): 2%
  Population Tubulin-Different-Phenotype (%): 5%
  Total Cell Count: 2468
